Published values from different studies.
Lines come from different studies, so protocols differ.

| Structure (SMILES) | tested on | assay | test system | conditions | measurement | result |
| --- | --- | --- | --- | --- | --- | --- |
| CCNc1nc(Nc2ccc(F)c(Cl)c2)c2ccccc2n1 | Vero | cell growth or viability, MTT | – | 250 µg/mL | viability | 20.6% |
| Cc1cc(Nc2cc(N3CCN(C)CC3)nc(/C=C/c3ccccc3)n2)n[nH]1 | – | – | human, plasma | oral, 60 mg/m², patients | Vd/F | 1710 L |
| O=S(=O)(NNc1nnc(Cl)c2ccccc12)c1ccc(F)cc1 | Vero | cell growth or viability, MTT | – | 62.5 µg/mL | viability | 88.2% |
| COc1cc(C(=O)NC2CCN(C)CC2)c(F)cc1Nc1ncc(C(F)(F)F)c(Oc2cccc3c2C(=O)N(C)C3)n1 | – | – | human, plasma | oral, 200 mg, multiple doses, once daily, patients | Vd/F | 290 L |
| CCOC(=O)C1CCCN1C(=O)c1ccc(NCc2cnc3nc(N)nc(N)c3n2)cc1 (centres unmarked) | Cytochrome P450 1A2 (CYP1A2, Homo sapiens, UniProt P05177) | enzyme activity, inhibitor, luciferase | – | 10 µM | inhibition | -16% |
| CC(C)(C)c1ccc(O)c(CN(Cc2cc(C(C)(C)C)ccc2O)C2CCC(NC(N)=O)CC2)c1 (centres unmarked) | – | – | male C57BL/6 mouse, plasma | intraperitoneal, 25 mg/kg, single dose | Cmax | 3620 ng/mL |
| COC(=O)C1CCN(C(=O)c2ccc(NCc3cnc4nc(N)nc(N)c4n3)cn2)CC1 | Cytochrome P450 3A4 (CYP3A4, Homo sapiens, UniProt P08684) | enzyme activity, inhibitor, luciferase | – | 10 µM | inhibition | -7.93% |
| Cn1cnc2c1c(=O)n(CC(=O)Nc1c(Cl)cccc1Cl)c(=O)n2C | Vero | cell growth or viability, MTT | – | 500 µg/mL | viability | 25.3% |
